{"data": "Experimental data pooled from the literature", "target": "Phosphatidylinositol 4,5-bisphosphate 3-kinase catalytic subunit gamma isoform (PIK3CG, Homo sapiens, UniProt P48736)", "note": "Compare with care: the assays were run in different laboratories."}
{"SMILES": "Cc1cc(NC(=O)c2cccc3cc(-c4cccc5[nH]nc(N)c45)ccc23)ccc1F", "observed": "enzyme activity", "mode": "inhibitor", "tested at": "0.1 µM", "endpoint": "activity vs control", "result": "97%"}
{"SMILES": "Cc1c(NC(=O)c2cc(C(N)=O)nc3cc(F)ccc23)c(C(F)(F)F)nn1Cc1ccc(C#N)cc1", "observed": "cell-free assay", "method": "competition with immobilised ligand", "tested at": "1 µM", "endpoint": "remaining binding", "result": "80%"}
{"SMILES": "CCCS(=O)(=O)Nc1ccc(F)c(C(=O)c2c[nH]c3ncc(-c4ccc(Cl)cc4)cc23)c1F", "observed": "enzyme activity", "mode": "inhibitor", "tested at": "1 µM", "endpoint": "inhibition", "result": "< 10%"}
{"SMILES": "O=C(CSc1nc2nccnc2c(=O)n1CCc1ccccc1)Nc1nccs1", "observed": "enzyme activity", "mode": "inhibitor", "tested at": "10 µM", "endpoint": "inhibition", "result": "9%"}
{"SMILES": "Cc1ccc(C(=O)Nc2ccc(CN3CCN(C)CC3)c(C(F)(F)F)c2)cc1C#Cc1cnc2cccnn12", "observed": "enzyme activity", "mode": "inhibitor", "tested at": "23.5 nM", "endpoint": "remaining activity", "result": "85%"}
{"SMILES": "CC1=C(C#N)[C@@H](c2ccc3[nH]nc(C)c3c2)C(C#N)=C(c2ccc(Cl)cc2)N1", "observed": "cell-free assay", "method": "competition with immobilised ligand", "tested at": "1 µM", "endpoint": "remaining binding", "result": "100%"}
{"SMILES": "C=CC(=O)Nc1cc(Nc2nccc(Nc3cc(Cl)c(F)cc3C(C)(C)O)n2)c(OC)cc1N1CC[C@@H](N(C)C)C1", "observed": "enzyme activity", "mode": "inhibitor", "tested at": "1 µM", "endpoint": "inhibition", "result": "11%"}
{"SMILES": "CO[C@@H](C)c1c(Nc2ccc([C@@H](N(C)C(=O)C3CCS(=O)(=O)CC3)C(F)(F)F)cc2)cnc2cc(Cl)nn12", "observed": "cell-free assay", "method": "competition with immobilised ligand", "tested at": "1 µM", "endpoint": "remaining binding", "result": "87%"}
{"SMILES": "O=C(CSc1nc2nccnc2c(=O)n1CCc1ccccc1)Nc1ccccc1", "observed": "enzyme activity", "mode": "inhibitor", "tested at": "10 µM", "endpoint": "inhibition", "result": "< 20%"}
{"SMILES": "Cc1ccc(C(=O)NCc2ccsc2)cc1C#Cc1cn(C(C)C)c2ncnc(N)c12", "observed": "enzyme activity", "mode": "inhibitor", "tested at": "1 µM", "endpoint": "activity vs control", "result": "96%"}
{"SMILES": "COc1cc(-c2cc(-c3ccc(N4CCNCC4)cc3)cnc2C)cc(OC)c1OC", "observed": "enzyme activity", "mode": "inhibitor", "tested at": "1 µM", "endpoint": "inhibition", "result": "11%"}
{"SMILES": "C[C@@H]1CN(c2cc(-c3nn(C)c4ccc(OC5(C)CC5)cc34)ncn2)C[C@H](C)O1", "observed": "cell-free assay", "method": "competition with immobilised ligand", "tested at": "1 µM", "endpoint": "remaining binding", "result": "100%"}
